ChEMBL document CHEMBL1177681, “Hybrid diarylbenzopyrimidine non-nucleoside reverse transcriptase inhibitors as promising new leads for improved anti-HIV-1 chemotherapy” (Bioorg Med Chem, 2010)

Columns and labels:
[1] = system: Human immunodeficiency virus 2; test: Antiviral activity against wild type HIV2 ROD infected in human MT4 cells assessed as protection against virus-induced cytopathogenicity after 4 days by MTT assay; format: functional, organism-based; conditions: Human immunodeficiency virus 2, ISOLATE ROD, MT4, 96 h
How it was run: (§1)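 MT-4 cells at 1 × 10⁵ cells/mL infected at multiplicity of infection 0.02, then immediately plated onto serial dilutions of compound (DMSO stocks of 50 mM or higher). After 4 days at 37 °C, viable cells counted by MTT. […] Virus stocks titrated in MT-4 cells as CCID50.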

[2] = system: Human immunodeficiency virus 1; test: Antiviral activity against wild type HIV1 3B infected in human MT4 cells assessed as protection against virus-induced cytopathogenicity after 4 days by MTT assay; format: functional, organism-based; conditions: Human immunodeficiency virus 1, 3B, MT4, 96 h; how it was run: as §1
[3] = Cytotoxicity against human MT4 cells after 4 days by MTT assay; format: cell-based
How it was run: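 Uninfected MT-4 cells were run in parallel with the antiviral plates and exposed to serial compound dilutions (DMSO stocks of 50 mM or higher) for 4 days at 37 °C. Viability was read by MTT.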

[4] = Selectivity index, CC50 for human MT4 cells to EC50 for wild type HIV1 3B; format: toxicity, cell-based; conditions: read-out: Ratio CC50/EC50
How it was run: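 Selectivity index is calculated as CC50 in uninfected MT-4 cells divided by EC50 against HIV-1 IIIB. Both come from parallel 4-day MTT readings at 37 °C, with infection at multiplicity of infection 0.02.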

[5] = system: Human immunodeficiency virus 1; test: Antiviral activity against HIV1 with reverse transcriptase K103N, Y181C mutant infected in human MT4 cells assessed as protection against virus-induced cytopathogenicity after 4 days by MTT assay; format: functional, organism-based; conditions: Human immunodeficiency virus 1, MT4, 96 h
How it was run: (§2)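 MT-4 cells at 1 × 10⁵ cells/mL were infected with the mutant HIV-1 at a multiplicity of infection of 0.02. Virus stocks were titred in MT-4 cells as CCID₅₀. Cells were plated at once onto serial compound dilutions, with DMSO stocks at 50 mM or higher. After 4 days at 37 °C, viable cells were counted by MTT. EC₅₀ is the concentration giving 50% protection from viral cytopathicity.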

[6] = system: Human immunodeficiency virus 1; test: Ratio of compound EC50 to nevirapine EC50 for wild type HIV1 3B; format: functional
[7] = system: Human immunodeficiency virus 1; test: Antiviral activity against HIV1 with reverse transcriptase E138K mutant infected in human MT4 cells assessed as protection against virus-induced cytopathogenicity after 4 days by MTT assay; format: functional, organism-based; conditions: Human immunodeficiency virus 1, MT4, 96 h; how it was run: as §2
[8] = system: Human immunodeficiency virus 1; test: Antiviral activity against HIV1 with reverse transcriptase Y188L mutant infected in human MT4 cells assessed as protection against virus-induced cytopathogenicity after 4 days by MTT assay; format: functional, organism-based; conditions: Human immunodeficiency virus 1, MT4, 96 h; how it was run: as §2
[9] = system: Human immunodeficiency virus 1; test: Antiviral activity against HIV1 with reverse transcriptase Y181C mutant infected in human MT4 cells assessed as protection against virus-induced cytopathogenicity after 4 days by MTT assay; format: functional, organism-based; conditions: Human immunodeficiency virus 1, MT4, 96 h; how it was run: as §2
[10] = system: Human immunodeficiency virus 1; test: Antiviral activity against wild type HIV1 LAI infected in human MT4 cells assessed as protection against virus-induced cytopathogenicity after 4 days by MTT assay; format: functional, organism-based; conditions: Human immunodeficiency virus 1, LAI, MT4, 96 h
[11] = system: Human immunodeficiency virus 1; test: Antiviral activity against HIV1 with reverse transcriptase L100I mutant infected in human MT4 cells assessed as protection against virus-induced cytopathogenicity after 4 days by MTT assay; format: functional, organism-based; conditions: Human immunodeficiency virus 1, MT4, 96 h; how it was run: as §2
[12] = system: Human immunodeficiency virus 1; test: Ratio of compound EC50 to delavirdine EC50 for wild type HIV1 3B; format: functional
[13] = system: Human immunodeficiency virus 1; test: Ratio of compound EC50 to efavirenz EC50 for HIV1 with reverse transcriptase Y188L mutant; format: functional
[14] = system: Human immunodeficiency virus 1; test: Antiviral activity against HIV1 with reverse transcriptase F227L, V106A mutant infected in human MT4 cells assessed as protection against virus-induced cytopathogenicity after 4 days by MTT assay; format: functional, organism-based; conditions: Human immunodeficiency virus 1, MT4, 96 h; how it was run: as §2
[15] = system: Human immunodeficiency virus 1; test: Antiviral activity against HIV1 with reverse transcriptase K103N mutant infected in human MT4 cells assessed as protection against virus-induced cytopathogenicity after 4 days by MTT assay; format: functional, organism-based; conditions: Human immunodeficiency virus 1, MT4, 96 h

Structure (SMILES) | EC50 [1] [µM] | EC50 [2] [µM] | CC50 at 96 h [3] [µM] | selectivity ratio [4] | EC50 [5] [µM] | Ratio [6] | EC50 [7] [µM] | EC50 [8] [µM] | EC50 [9] [µM] | EC50 [10] [µM] | EC50 [11] [µM] | Ratio [12] | Ratio [13] | EC50 [14] [µM] | EC50 [15] [µM]
N#Cc1ccc(Nc2nc(Oc3ccccc3)c3ccccc3n2)cc1 | > 369 | 1.33 | 370 | > 279 |  |  |  |  |  |  |  |  |  |  | 
Cc1ccccc1Oc1nc(Nc2ccc(C#N)cc2)nc2ccccc12 | > 355 | 0.057 | 355 | > 6210 |  |  |  |  |  |  |  |  |  |  | 
Cc1cccc(Oc2nc(Nc3ccc(C#N)cc3)nc3ccccc23)c1 | > 355 | 0.823 | 355 | > 436 |  |  |  |  |  |  |  |  |  |  | 
COc1ccccc1Oc1nc(Nc2ccc(C#N)cc2)nc2ccccc12 | > 26 | 0.12 | 150 | 1260 |  |  |  |  |  |  |  |  |  |  | 
Cc1ccc(Oc2nc(Nc3ccc(C#N)cc3)nc3ccccc23)cc1 | > 86 | 0.105 | 87 | 831 |  |  |  |  |  |  |  |  |  |  | 
N#Cc1ccc(Nc2nc(Oc3ccccc3Cl)c3ccccc3n2)cc1 | > 37 | 0.037 | 38 | 982 |  |  |  |  |  |  |  |  |  |  | 
N#Cc1ccc(Nc2nc(Oc3ccc(F)cc3)c3ccccc3n2)cc1 | > 351 | 0.59 | > 351 | > 607 |  |  |  |  |  |  |  |  |  |  | 
N#Cc1ccc(Nc2nc(Oc3ccc(Cl)cc3)c3ccccc3n2)cc1 | > 197 | 0.19 | 198 | 1040 |  |  |  |  |  |  |  |  |  |  | 
N#Cc1ccc(Nc2nc(Oc3ccc(Br)cc3)c3ccccc3n2)cc1 | > 214 | 0.264 | 215 | 810 |  |  |  |  |  |  |  |  |  |  | 
COc1ccc(Oc2nc(Nc3ccc(C#N)cc3)nc3ccccc23)cc1 | > 339 | 0.19 | 340 | > 1790 | > 339 |  |  |  |  |  |  |  |  |  | 
N#Cc1ccc(Nc2nc(Oc3ccc(Cl)cc3Cl)c3ccccc3n2)cc1 | > 31 | 0.023 | 32 | 1410 | > 31 |  |  |  |  |  |  |  |  |  | 
N#Cc1ccc(Nc2nc(Oc3c(Cl)cc(Cl)cc3Cl)c3ccccc3n2)cc1 | > 55 | 0.021 | 56 | 2630 | 1.5 |  |  |  |  |  |  |  |  |  | 
Cc1cccc(C)c1Oc1nc(Nc2ccc(C#N)cc2)nc2ccccc12 | ≥ 10 | 0.023 | 35 | 1510 | 0.53 |  |  |  |  |  |  |  |  |  | 
Cc1cc(C)c(Oc2nc(Nc3ccc(C#N)cc3)nc3ccccc23)c(C)c1 | > 34 | 0.011 | > 34 | > 3220 | 2 |  |  |  |  |  |  |  |  |  | 
Cc1cc(Br)cc(Br)c1Oc1nc(Nc2ccc(C#N)cc2)nc2ccccc12 | ≥ 14 | 0.019 | 150 | 7930 | 0.35 |  |  |  |  |  |  |  |  |  | 
Cc1cc(Br)c(Oc2nc(Nc3ccc(C#N)cc3)nc3ccccc23)c(Br)c1 | ≥ 4.6 | 0.02 | 25 | 1280 | 0.59 |  |  |  |  |  |  |  |  |  | 
N#Cc1ccc(Nc2nc(Oc3c(Br)cc(Br)cc3Br)c3ccccc3n2)cc1 | ≥ 8.6 | 0.028 | 58 | 2120 | 0.93 |  |  |  |  |  |  |  |  |  | 
CCOc1cc(C#N)cc(Cl)c1Oc1nc(Nc2ccc(C#N)cc2)nc2ccccc12 | > 21 | 0.0075 | 22 | 2970 | 0.29 |  |  |  |  |  |  |  |  |  | 
COc1cc(C#N)ccc1Oc1nc(Nc2ccc(C#N)cc2)nc2ccccc12 | > 140 | 0.033 | ≥ 140 | 64200 | > 140 |  |  |  |  |  |  |  |  |  | 
COc1cc(C#N)cc(OC)c1Oc1nc(Nc2ccc(C#N)cc2)nc2ccccc12 | > 194 | 0.0087 | 194 | 22000 | 0.92 |  |  |  |  |  |  |  |  |  | 
CCOc1cc(C#N)cc(OCC)c1Oc1nc(Nc2ccc(C#N)cc2)nc2ccccc12 | > 108 | 0.016 | 108 | 6770 | > 108 |  |  |  |  |  |  |  |  |  | 
CCCOc1cc(C#N)cc(OC)c1Oc1nc(Nc2ccc(C#N)cc2)nc2ccccc12 | > 5.2 | 0.013 | 5.2 | 408 | > 5.2 |  |  |  |  |  |  |  |  |  | 
CCCOc1cc(C#N)cc(OCC)c1Oc1nc(Nc2ccc(C#N)cc2)nc2ccccc12 | > 122 | 0.058 | 123 | 2080 | > 122 |  |  |  |  |  |  |  |  |  | 
Cc1cc(C#N)cc(C)c1Oc1nc(Nc2ccc(C#N)cc2)nc2ccccc12 | 32 | 0.0018 | 203 | 112000 | 0.06 | 731 | 0.011 | 0.036 | 0.031 | 0.0023 | 0.018 | 266 | 6 | 0.107 | ≤ 0.0036
Cc1cc(C#N)cc(C)c1Oc1nc(Nc2ccc(C#N)cc2)nc2ccc(Cl)cc12 | > 117 | 0.0085 | 117 | 13800 | 0.7 |  |  |  |  |  |  |  |  |  | 
COc1cc(C#N)cc(Cl)c1Oc1nc(Nc2ccc(C#N)cc2)nc2ccccc12 | > 219 | 0.0047 | 220 | 46900 | 0.16 |  | 0.012 | 0.28 | 0.049 | 0.0054 | 0.11 |  |  | 0.467 | ≤ 0.0054
CC(C)Nc1cccnc1N1CCN(C(=O)c2cc3cc(NS(C)(=O)=O)ccc3[nH]2)CC1 [DELAVIRDINE] |  | 0.479 | > 43 | > 92 | > 43 |  | 0.566 | 6.43 | 6.25 | 0.61 | 7.95 |  |  | 9.85 | 6.51
O=C1Nc2ccc(Cl)cc2[C@@](C#CC2CC2)(C(F)(F)F)O1 [EFAVIRENZ] |  |  | ≥ 6.3 |  | 0.11 |  | 0.0054 | 0.222 | 0.0057 |  | 0.032 |  |  | 0.104 | 0.066
Cc1ccnc2c1NC(=O)c1cccnc1N2C1CC1 [NEVIRAPINE] |  | 1.32 | ≥ 15 |  | ≥ 15 |  | 0.162 | > 15 | > 15 | 0.102 | 2.03 |  |  | > 15 | 
